# In the EternaBench riboswitch data:
# Columns and labels:
# [1] = tested on: MS2 coat protein; assay: apparent Kd, MS2 coat protein; higher = weaker binding; RNA-MaP array
# Outline: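 Sequenced DNA templates on an Illumina sequencing chip were transcribed into the designed RNAs. These were incubated at room temperature in Tris-HCl pH 7.5 buffer containing KCl, MgCl2, BSA, DTT, tRNA and Tween20 with fluorescently labeled MS2 coat protein at 1.5 nM to 3 μM, with or without input ligand. Apparent Kd is the median of binding-curve fits per cluster, and designs with fewer than 10 clusters measured were excluded.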
# [2] = tested on: MS2 coat protein; assay: apparent Kd, MS2 coat protein; higher = weaker binding; RNA-MaP array; FMN 200 µM where present
# Outline: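 The apparent Kd comes from binding curves fitted cluster by cluster, filtered, and summarised as a median. Those curves followed SNAP-549-labelled MS2 coat protein from 0.7 or 1.5 nM, doubling to 3 µM, on Illumina sequencing-chip clusters where stalled E. coli RNA polymerase had transcribed the designs, without and then with constant ligand. The buffer was 100 mM Tris-HCl pH 7.5, 80 mM KCl, 4 mM MgCl2, BSA, DTT, yeast tRNA and Tween-20, and green signal was normalised to red-channel RNA signal and control-cluster median Fmax.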
# [3] = designed as: OFF switch for flavin mononucleotide, no ligand
# [4] = ligand present: flavin mononucleotide, designed as: OFF switch for flavin mononucleotide
# [5] = designed as: ON switch for flavin mononucleotide, no ligand
# [6] = ligand present: flavin mononucleotide, designed as: ON switch for flavin mononucleotide
sequence,measurement,setting,value
GCUGGACAUGAGGAUCACCCAUGUGAGGAUAUGAGAAGUAUCAUGCACCCGAUCCAUCUCAGAAGGCACAGGUG,apparent Kd,[1]; [3],71.5 nM
same,apparent Kd,[1]; [4],258 nM
UGACGUGGUAAGAAGGCAAGAGCAGGGCAGGAUUGAGGAUAUUACGGACAGACAUGAGGAUCACCCAUGUAGAGCCAUAACCGG,apparent Kd,[1]; [5],8.55 nM
same,apparent Kd,[1]; [6],7.89 nM
GAGCUAUCAGGAUAUACAUGAGGAUCACCCAUGUUUUUUGGAAUCAAGAGGAAUCAAUGUAGAAGGGAUCUCGA,apparent Kd,[1]; [3],21.8 nM
same,apparent Kd,[1]; [4],28.2 nM
CCGAGCACAGGAUAUACAUGAGGAUCACCCAUGUAUACGAAUACGACACAUCCUGCGUGUAGAAGGGUGGCAAA,apparent Kd,[1]; [3],6.47 nM
same,apparent Kd,[1]; [4],6.22 nM
GAAAAUACAUGAGGAUCACCCAUGUGGUGGCGUCAGAUUGGUUAGGAUAUCUUGGCGGGAUACUGAGAGAAGGAACUUUGAAGG,apparent Kd,[1]; [3],181 nM
same,apparent Kd,[1]; [4],136 nM
AUGAACAACCAGAAGGCAACGUUGGCCCAAGUUUGAGGAUAUGGACGUGGAAGUUCGCACAUGAGGAUCACCCAUGUAGAUCAG,apparent Kd,[1]; [3],14 nM
same,apparent Kd,[1]; [4],12.8 nM
UUACCUUAUGAGAAGGCGGUCAUGAAACAUGAUCGAGGAUAUCAUGUAAACAUGAGGAUCACCCAUGUAUGGGUAUUAUGGUAC,apparent Kd,[2]; [5],165 nM
same,apparent Kd,[2]; [6],31.8 nM
AAUAACAGAGGAUAUACUAUUUUAUGUGUUUAUUGUUUUAAACAUGAGGAUCACCCAUGUAGAAGGCUGAUUGA,apparent Kd,[2]; [3],77.3 nM
same,apparent Kd,[2]; [4],114 nM
GAGUCGAGUAAUAAAUAAGAUCUACAUGAGGAUCACCCAUGUAAGGAUAUGCAGUGGAAUACACUGCAGAAGGUACAUCUCGAC,apparent Kd,[2]; [3],15.1 nM
same,apparent Kd,[2]; [4],33.4 nM
UUCAGCUCGUGAGGAUAUACAUGUGCUGGAAACAGCACUAUUAAGUUCACAUGAGGAUCACCCAUGUAGAAGGCACGAGCUGAG,apparent Kd,[2]; [3],14.9 nM
same,apparent Kd,[2]; [4],19.3 nM
AAAGAACAUGAGGAUCACCCAUGUGAGGAUAUGCGAAAACCGCUGACAAACCAGACGGGCAGAAGGCAUAUGGU,apparent Kd,[2]; [3],56.2 nM
same,apparent Kd,[2]; [4],76.3 nM
CCACCCUGAGGAUAUCCACCCUCAUACAUGAGGAUCACCCAUGUUCAUCCCUGAGUACCCGGAGAAGGCAGAUUCC,apparent Kd,[2]; [3],60.3 nM
same,apparent Kd,[2]; [4],50.6 nM
GUUUCCACAGGAAGGAACACUCGGAGAAGGGCACAUGAGGAUCACCCAUGUGCGGCUCGUCACGUGCAGGAUAUUCGAUAUAGA,apparent Kd,[2]; [3],7.2 nM
same,apparent Kd,[2]; [4],17.5 nM
AAUUGGAUGCAGAAGGCAUGGACGACUCGUCACAUUAACAUGAGGAUCACCCAUGUAAUAAGACAUGAGGAUAUGCAUCCUAAA,apparent Kd,[2]; [5],7.68 nM
same,apparent Kd,[2]; [6],5.49 nM
AAGACUAGAGGAUAUACAUGAGGAUCACCCAUGUAACUGUCAGGAGACUGACGGAGAUGUAGAAGGCUAGUCAA,apparent Kd,[2]; [3],17 nM
same,apparent Kd,[2]; [4],34.1 nM
AGAAAACAUGAGGAUCACCCAUGUAGAAAUAUGGGAGGAUAUACAAAGACGAAAGUCAGAGUAGAAGGCCUAAAAA,apparent Kd,[2]; [5],65.2 nM
same,apparent Kd,[2]; [6],17.6 nM
GUUAACGCAUGAGGAUAUGCUCACAUUUCAAGAGCAGAAGGUAUGUCUAUAGACAUGAGGAUCACCCAUGUAUUUAUCAUUGAA,apparent Kd,[2]; [5],166 nM
same,apparent Kd,[2]; [6],42.5 nM
AGAAGGCUACAGAAGGGACACACACGGUGGGAGUCAGGAUAUGUAGAGAAAACGUUACAUGAGGAUCACCCAUGUAGACCUUCC,apparent Kd,[2]; [5],73.9 nM
same,apparent Kd,[2]; [6],16.8 nM
GGAUGUAAGGAGAAGGGCUACUGGUUGAAACCUGCGGCCUCUGGAACAUGAGGAUCACCCAUGUAGCAGGAUAUCCUUGCGUGA,apparent Kd,[2]; [3],129 nM
same,apparent Kd,[2]; [4],46.3 nM
AAGUGCUAAGGAUAUAUAUGGAUAUACAUUUAUGUAGAACUACAUGAGGAUCACCCAUGUAGAAGGUAGCAAUA,apparent Kd,[2]; [3],25.3 nM
same,apparent Kd,[2]; [4],42.3 nM
AGCUACGUUUCGUAGCAGCUAGGUGAGGAUAUUCAAUUUUUCACAUGAGGAUCACCCAUGUAUGAAAAGAAGGCGCCUAGAAAG,apparent Kd,[2]; [5],4.45 nM
same,apparent Kd,[2]; [6],4.04 nM
